Data from ChEMBL document CHEMBL1129929, “Analogues of methotrexate in rheumatoid arthritis. 1. Effects of 10-deazaaminopterin analogues on type II collagen-induced arthritis in mice” (J Med Chem, 1997).

Tests used:
Mus musculus [1] = test: Tested for antiinflammatory activity on mouse type II collagen arthritis as Paw swelling* of all animals in each group on day 44 at intraperitoneal dose of 15 mg/kg; type: functional
In short: (§1)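 DBA/1 mice immunized with bovine type II collagen (Courtenay method, modified), antigen booster at day 21. Compounds given ip from 2 days before the first collagen challenge, then every 2 days. Hind paw dimensions (mm) measured for both limbs of all animals, expressed as mean ± SD. Eight mice per dose; untreated controls pooled from four experiments (48 animals).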

Mus musculus [2] = test: Incidence of disease(mouse type II collagen arthritis) was scored as the percentage of animals within each experimental group that exhibited joint or limb inflammation on day 23 at intraperitoneal dose of 10 mg/kg; type: functional
In short: (§2)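 DBA/1 mice were immunized with bovine type II collagen (modified Courtenay method), with a collagen booster on day 21. Compounds were given ip starting 2 days before the first collagen challenge and every 2 days thereafter. Incidence was the percentage of animals per group with joint or limb inflammation, scored on days 23, 30, 37 and 44.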

Mus musculus [3] = test: Incidence of disease(mouse type II collagen arthritis) was scored as the percentage of animals within each experimental group that exhibited joint or limb inflammation on day 37 at intraperitoneal of dose 15 mg/kg; type: functional; in short: as §2
Mus musculus [4] = test: Incidence of disease(mouse type II collagen arthritis) was scored as the percentage of animals within each experimental group that exhibited joint or limb inflammation on day 23 at intraperitoneal dose of 15 mg/kg; type: functional; in short: as §2
Mus musculus [5] = test: Incidence of disease(mouse type II collagen arthritis) was scored as the percentage of animals within each experimental group that exhibited joint or limb inflammation on day 37 at intraperitoneal of dose 10 mg/kg; type: functional; in short: as §2
Mus musculus [6] = test: Incidence of disease(mouse type II collagen arthritis) was scored as the percentage of animals within each experimental group that exhibited joint or limb inflammation on day 30 at intraperitoneal of dose 10 mg/kg; type: functional; in short: as §2
Mus musculus [7] = test: Incidence of disease(mouse type II collagen arthritis) was scored as the percentage of animals within each experimental group that exhibited joint or limb inflammation on day 30 at intraperitoneal of dose 15 mg/kg; type: functional; in short: as §2
Mus musculus [8] = test: Tested for antiinflammatory activity on mouse type II collagen arthritis as Paw swelling* of all animals in each group on day 37 at intraperitoneal dose of 10 mg/kg; type: functional; in short: as §1
Mus musculus [9] = test: Incidence of disease(mouse type II collagen arthritis) was scored as the percentage of animals within each experimental group that exhibited joint or limb inflammation on day 44 at intraperitoneal of dose 15 mg/kg; type: functional; in short: as §2
Mus musculus [10] = test: Incidence of disease(mouse type II collagen arthritis) was scored as the percentage of animals within each experimental group that exhibited joint or limb inflammation on day 44 at intraperitoneal of dose 10 mg/kg; type: functional; in short: as §2
Mus musculus [11] = test: Tested for antiinflammatory activity on mouse type II collagen arthritis as Paw swelling* of all animals in each group on day 30 at intraperitoneal dose of 10 mg/kg; type: functional; in short: as §1
Mus musculus [12] = test: Tested for antiinflammatory activity on mouse type II collagen arthritis as Paw swelling* of all animals in each group on day 23 at intraperitoneal dose of 15 mg/kg; type: functional; in short: as §1
Mus musculus [13] = test: Tested for antiinflammatory activity on mouse type II collagen arthritis as Paw swelling* of all animals in each group on day 30 at intraperitoneal dose of 15 mg/kg; type: functional; in short: as §1
Mus musculus [14] = test: Tested for antiinflammatory activity on mouse type II collagen arthritis as Paw swelling* of all animals in each group on day 37 at intraperitoneal dose of 15 mg/kg; type: functional; in short: as §1
Mus musculus [15] = test: Tested for antiinflammatory activity on mouse type II collagen arthritis as Paw swelling* of all animals in each group on day 44 at intraperitoneal dose of 10 mg/kg; type: functional; in short: as §1
Mus musculus [16] = test: Tested for antiinflammatory activity on mouse type II collagen arthritis as Paw swelling* of all animals in each group on day 23 at intraperitoneal dose of 10 mg/kg; type: functional; in short: as §1
[17] = Concentration required to inhibit the growth of chang liver cells; type: functional; conditions: Homo sapiens
L1210 = test: Concentration required to inhibit the growth of L1210 cells; type: functional, cell-based; conditions: Mus musculus
Mus musculus [18] = test: Tested for antiinflammatory activity on mouse type II collagen arthritis as Paw swelling* of all animals in each group on day 23 at intraperitoneal dose of 9 mg/kg; type: functional; in short: as §1
Mus musculus [19] = test: Incidence of disease(mouse type II collagen arthritis) was scored as the percentage of animals within each experimental group that exhibited joint or limb inflammation on day 30 at intraperitoneal of dose 9 mg/kg; type: functional; in short: as §2
Mus musculus [20] = test: Tested for antiinflammatory activity on mouse type II collagen arthritis as Paw swelling* of all animals in each group on day 30 at intraperitoneal dose of 9 mg/kg; type: functional; in short: as §1
Mus musculus [21] = test: Incidence of disease(mouse type II collagen arthritis) was scored as the percentage of animals within each experimental group that exhibited joint or limb inflammation on day 37 at intraperitoneal of dose 9 mg/kg; type: functional; in short: as §2
Mus musculus [22] = test: Tested for antiinflammatory activity on mouse type II collagen arthritis as Paw swelling* of all animals in each group on day 37 at intraperitoneal dose of 12 mg/kg; type: functional; in short: as §1
Mus musculus [23] = test: Incidence of disease(mouse type II collagen arthritis) was scored as the percentage of animals within each experimental group that exhibited joint or limb inflammation on day 44 at intraperitoneal of dose 9 mg/kg; type: functional; in short: as §2
Mus musculus [24] = test: Tested for antiinflammatory activity on mouse type II collagen arthritis as Paw swelling* of all animals in each group on day 44 at intraperitoneal dose of 9 mg/kg; type: functional; in short: as §1
Mus musculus [25] = test: Tested for antiinflammatory activity on mouse type II collagen arthritis as Paw swelling* of all animals in each group on day 30 at intraperitoneal dose of 12 mg/kg; type: functional; in short: as §1
Mus musculus [26] = test: Tested for antiinflammatory activity on mouse type II collagen arthritis as Paw swelling* of all animals in each group on day 37 at intraperitoneal dose of 9 mg/kg; type: functional; in short: as §1
Mus musculus [27] = test: Tested for antiinflammatory activity on mouse type II collagen arthritis as Paw swelling* of all animals in each group on day 44 at intraperitoneal dose of 12 mg/kg; type: functional; in short: as §1
Mus musculus [28] = test: Incidence of disease(mouse type II collagen arthritis) was scored as the percentage of animals within each experimental group that exhibited joint or limb inflammation on day 44 at intraperitoneal of dose 12 mg/kg; type: functional; in short: as §2
Mus musculus [29] = test: Incidence of disease(mouse type II collagen arthritis) was scored as the percentage of animals within each experimental group that exhibited joint or limb inflammation on day 30 at intraperitoneal of dose 12 mg/kg; type: functional; in short: as §2
Mus musculus [30] = test: Incidence of disease(mouse type II collagen arthritis) was scored as the percentage of animals within each experimental group that exhibited joint or limb inflammation on day 37 at intraperitoneal of dose 12 mg/kg; type: functional; in short: as §2
Mus musculus [31] = test: Tested for antiinflammatory activity on mouse type II collagen arthritis as Paw swelling* of all animals in each group on day 23 at intraperitoneal dose of 12 mg/kg; type: functional; in short: as §1
Mus musculus [32] = test: Incidence of disease(mouse type II collagen arthritis) was scored as the percentage of animals within each experimental group that exhibited joint or limb inflammation on day 23 at intraperitoneal dose of 9 mg/kg; type: functional; in short: as §2
Mus musculus [33] = test: Incidence of disease(mouse type II collagen arthritis) was scored as the percentage of animals within each experimental group that exhibited joint or limb inflammation on day 23 at intraperitoneal dose of 12 mg/kg; type: functional; in short: as §2

Compound CCC(Cc1cnc2nc(N)nc(N)c2n1)c1ccc(C(=O)NC(CCC(=O)O)C(=O)O)s1 (centres undefined) has a Paw swelling (Mus musculus [1]) of 2.26 mm, an Animals (Mus musculus [2]) of 0% and an Animals (Mus musculus [3]) of 12%. It also gave an Animals (Mus musculus [4]) of 0%, an Animals (Mus musculus [5]) of 25% and an Animals (Mus musculus [6]) of 0%. For the same compound, the Animals (Mus musculus [7]) was 0%, the Paw swelling (Mus musculus [8]) was 2.23 mm and the Animals (Mus musculus [9]) was 12%. For the same compound, the Animals (Mus musculus [10]) was 38%, the Paw swelling (Mus musculus [11]) was 2.15 mm and the Paw swelling (Mus musculus [12]) was 2.15 mm. For the same compound, the Paw swelling (Mus musculus [13]) was 2.17 mm, the Paw swelling (Mus musculus [14]) was 2.21 mm and the Paw swelling (Mus musculus [15]) was 2.25 mm. For the same compound, the Paw swelling (Mus musculus [16]) was 2.13 mm, the IC50 [17] was 1.6 nM and the IC50 (L1210) was 3.7 nM.

For Nc1nc(N)c2nc(CCc3ccc(C(=O)N[C@@H](CCC(=O)O)C(=O)O)cc3)cnc2n1, the Paw swelling (Mus musculus [1]) was 2.3 mm, the Paw swelling (Mus musculus [18]) was 2.19 mm and the Animals (Mus musculus [19]) was 38%. For the same compound, the Paw swelling (Mus musculus [20]) was 2.32 mm, the Animals (Mus musculus [3]) was 50% and the Animals (Mus musculus [4]) was 0%. It also gave an Animals (Mus musculus [21]) of 38%, a Paw swelling (Mus musculus [22]) of 2.31 mm and an Animals (Mus musculus [23]) of 50%. It also gave a Paw swelling (Mus musculus [24]) of 2.32 mm, a Paw swelling (Mus musculus [25]) of 2.36 mm and a Paw swelling (Mus musculus [26]) of 2.28 mm. The Paw swelling (Mus musculus [27]) was 2.33 mm, the Animals (Mus musculus [28]) was 62% and the Animals (Mus musculus [7]) was 38%. It also gave an Animals (Mus musculus [9]) of 38%, an Animals (Mus musculus [29]) of 50% and an Animals (Mus musculus [30]) of 50%. The Paw swelling (Mus musculus [12]) was 2.2 mm, the Paw swelling (Mus musculus [13]) was 2.31 mm and the Paw swelling (Mus musculus [14]) was 2.29 mm. For the same compound, the IC50 [17] was 98 nM, the IC50 (L1210) was 3.7 nM and the Paw swelling (Mus musculus [31]) was 2.21 mm. It also gave an Animals (Mus musculus [32]) of 25% and an Animals (Mus musculus [33]) of 12%.
